≈ marks a conversion by molar mass, not a printed value.
Experiments:
[1] = Kinetic solubility in pH 7.4 PBS buffer by LC-UV assay; type: physicochemical; conditions: read-out: Kinetic_solubility
Procedure, shortened: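 Compound from a 10 mM DMSO stock diluted to a nominal 200 µM in 0.1 M potassium phosphate/0.8% NaCl pH 7.4 (2% DMSO final), n=2. Shaken 2 h at room temperature, then filtered. Filtrate quantified by LC-UV against 200 µM and 10 µM DMSO standards, with MS peak confirmation.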

[2] = AUC/dose in C57BL/6J mouse plasma at 3 mg/kg, iv administered as single dose by LC-MS/MS analysis; type: ADME, organism-based; conditions: in vivo
Procedure, shortened: (§1)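 Male C57BL/6 mice, single intravenous dose as solution in 10:50:40 DMSO:PEG400:H2O (5 mL/kg). Plasma by cardiac puncture and brain collected at set times, n=3 per time point. LC-MS/MS quantitation with diclofenac IS. Composite non-compartmental parameters from mean concentrations; C0 back-extrapolated from first two points; kel from at least last three concentrations; AUC dose-normalized.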

[3] = AUC/dose in C57BL/6J mouse brain at 3 mg/kg, iv administered as single dose by LC-MS/MS analysis; type: ADME, organism-based; conditions: in vivo; procedure, shortened: as §1
[4] = Volume of distribution at steady state in C57BL/6J mouse at 3 mg/kg, iv administered as single dose by LC-MS/MS analysis; type: ADME, organism-based; conditions: in vivo, read-out: Vdss
Procedure, shortened: (§2)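 Male mice given a single iv dose of 3 mg/kg in 10:50:40 DMSO:PEG400:H2O (5 mL/kg). Plasma (cardiac puncture) and brain collected, n=3 per time point, and measured by LC-MS/MS. Non-compartmental parameters from mean concentrations, with C0 back-extrapolated; AUC by linear trapezoidal method, dose-normalised.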

[5] = Ratio of AUC/dose in brain to plasma of C57BL/6J mouse at 3 mg/kg, iv administered as single dose by LC-MS/MS analysis; type: ADME, organism-based; conditions: brain and plasma, read-out: BPR; procedure, shortened: as §2
[6] = Unbound brain-to-plasma concentration ratio in C57BL/6J mouse at 3 mg/kg, iv administered as single dose by LC-MS/MS analysis; type: ADME, organism-based; conditions: brain and plasma, read-out: K(p,uu,brain)
[7] = AUC/dose in C57BL/6J mouse plasma at 10 mg/kg, po by LC-MS/MS analysis; type: ADME, organism-based; conditions: in vivo
Procedure, shortened: (§3)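 Male C57BL/6 mice, single oral dose as fine suspension in 10% or 20% hydroxypropyl-beta-cyclodextrin in water (10 mL/kg). Terminal cardiac-puncture plasma and saline-rinsed brain, n=3 per time point; brain homogenized in acetonitrile:water 3:1. LC-MS/MS with diclofenac IS; LLOQ 6 nM plasma, 21 nM brain. Composite non-compartmental analysis of mean concentrations; AUC normalized to actual dose.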

[8] = Oral bioavailability in C57BL/6J mouse plasma at 10 mg/kg by LC-MS/MS analysis; type: ADME, organism-based
Procedure, shortened: (§4)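 Male mice given a single oral dose of 10, 30 or 100 mg/kg as a fine suspension in 10% or 20% hydroxypropyl-β-cyclodextrin (10 mL/kg). Plasma and brain collected (n=3/time point) and measured by LC-MS/MS. Non-compartmental analysis on mean concentrations; AUC dose-normalised. %F = normalised po AUCinf / normalised iv AUCinf.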

[9] = Cmax/dose in C57BL/6J mouse plasma at 10 mg/kg, po by LC-MS/MS analysis; type: ADME, organism-based; conditions: in vivo; procedure, shortened: as §3
[10] = Tmax in C57BL/6J mouse plasma at 10 mg/kg, po by LC-MS/MS analysis; type: ADME, organism-based; procedure, shortened: as §4
[11] = AUC/dose in C57BL/6J mouse plasma at 30 mg/kg, po by LC-MS/MS analysis; type: ADME, organism-based; conditions: in vivo; procedure, shortened: as §3
[12] = Oral bioavailability in C57BL/6J mouse plasma at 30 mg/kg by LC-MS/MS analysis; type: ADME, organism-based; procedure, shortened: as §4
[13] = Cmax/dose in C57BL/6J mouse plasma at 30 mg/kg, po by LC-MS/MS analysis; type: ADME, organism-based; conditions: in vivo; procedure, shortened: as §3
[14] = Tmax in C57BL/6J mouse plasma at 30 mg/kg, po by LC-MS/MS analysis; type: ADME, organism-based; procedure, shortened: as §4
[15] = AUC/dose in C57BL/6J mouse plasma at 100 mg/kg, po by LC-MS/MS analysis; type: ADME, organism-based; conditions: in vivo; procedure, shortened: as §3
[16] = Oral bioavailability in C57BL/6J mouse plasma at 100 mg/kg by LC-MS/MS analysis; type: ADME, organism-based; procedure, shortened: as §4
[17] = Cmax/dose in C57BL/6J mouse plasma at 100 mg/kg, po by LC-MS/MS analysis; type: ADME, organism-based; conditions: in vivo; procedure, shortened: as §3
[18] = Tmax in C57BL/6J mouse plasma at 100 mg/kg, po by LC-MS/MS analysis; type: ADME, organism-based; procedure, shortened: as §4
[19] = AUC/dose in C57BL/6J mouse brain at 10 mg/kg, po by LC-MS/MS analysis; type: ADME, organism-based; conditions: in vivo; procedure, shortened: as §3
[20] = Cmax/dose in C57BL/6J mouse brain at 10 mg/kg, po by LC-MS/MS analysis; type: ADME, organism-based; conditions: in vivo; procedure, shortened: as §3
[21] = Tmax in C57BL/6J mouse brain at 10 mg/kg, po by LC-MS/MS analysis; type: ADME, organism-based; procedure, shortened: as §4
[22] = Ratio of AUC/dose in brain to plasma of C57BL/6J mouse at 10 mg/kg, po administered as single dose by LC-MS/MS analysis; type: ADME, organism-based; conditions: brain and plasma, read-out: BPR; procedure, shortened: as §4
[23] = Unbound brain-to-plasma concentration ratio in C57BL/6J mouse at 10 mg/kg, po administered as single dose by LC-MS/MS analysis; type: ADME, organism-based; conditions: brain and plasma, read-out: K(p,uu,brain)
[24] = AUC/dose in C57BL/6J mouse brain at 30 mg/kg, po by LC-MS/MS analysis; type: ADME, organism-based; conditions: in vivo; procedure, shortened: as §3
[25] = Cmax/dose in C57BL/6J mouse brain at 30 mg/kg, po by LC-MS/MS analysis; type: ADME, organism-based; conditions: in vivo; procedure, shortened: as §3
[26] = Tmax in C57BL/6J mouse brain at 30 mg/kg, po by LC-MS/MS analysis; type: ADME, organism-based; procedure, shortened: as §4
[27] = Ratio of AUC/dose in brain to plasma of C57BL/6J mouse at 30 mg/kg, po administered as single dose by LC-MS/MS analysis; type: ADME, organism-based; conditions: brain and plasma, read-out: BPR; procedure, shortened: as §4
[28] = Unbound brain-to-plasma concentration ratio in C57BL/6J mouse at 30 mg/kg, po administered as single dose by LC-MS/MS analysis; type: ADME, organism-based; conditions: brain and plasma, read-out: K(p,uu,brain)
[29] = AUC/dose in C57BL/6J mouse brain at 100 mg/kg, po by LC-MS/MS analysis; type: ADME, organism-based; conditions: in vivo; procedure, shortened: as §3
[30] = Cmax/dose in C57BL/6J mouse brain at 100 mg/kg, po by LC-MS/MS analysis; type: ADME, organism-based; conditions: in vivo; procedure, shortened: as §3
[31] = Tmax in C57BL/6J mouse brain at 100 mg/kg, po by LC-MS/MS analysis; type: ADME, organism-based; procedure, shortened: as §4
[32] = Ratio of AUC/dose in brain to plasma of C57BL/6J mouse at 100 mg/kg, po administered as single dose by LC-MS/MS analysis; type: ADME, organism-based; conditions: brain and plasma, read-out: BPR; procedure, shortened: as §4
[33] = Unbound brain-to-plasma concentration ratio in C57BL/6J mouse at 100 mg/kg, po administered as single dose by LC-MS/MS analysis; type: ADME, organism-based; conditions: brain and plasma, read-out: K(p,uu,brain)

solubility kinetic [1]: 11 µg/mL (≈ 27 µM) | AUC/dose [2]: 2700 nM·kg·h/mg | AUC/dose [3]: 3500 nM·kg·h/mg | Vd [4]: 1.6 L/kg | Kp [5]: 1.3 | Kp uu [6]: 0.44 | AUC/dose [7]: 2400 nM·kg·h/mg | bioavailability [8]: 89% | Cmax/dose [9]: 850 nM·kg/mg | Tmax [10]: 60 min | AUC/dose [11]: 3000 nM·kg·h/mg | bioavailability [12]: 111% | Cmax/dose [13]: 890 nM·kg/mg | Tmax [14]: 15 min | AUC/dose [15]: 1800 nM·kg·h/mg | bioavailability [16]: 67% | Cmax/dose [17]: 450 nM·kg/mg | Tmax [18]: 15 min | AUC/dose [19]: 3200 nM·kg·h/mg | Cmax/dose [20]: 950 nM·kg/mg | Tmax [21]: 60 min | Kp [22]: 1.3 | Kp uu [23]: 0.45 | AUC/dose [24]: 3300 nM·kg·h/mg | Cmax/dose [25]: 880 nM·kg/mg | Tmax [26]: 30 min | Kp [27]: 1.1 | Kp uu [28]: 0.37 | AUC/dose [29]: 2600 nM·kg·h/mg | Cmax/dose [30]: 850 nM·kg/mg | Tmax [31]: 60 min | Kp [32]: 1.4 | Kp uu [33]: 0.49
SMILES: COc1ccc2c(c1)Cc1cccc(-c3cc(=O)cc(N4CCOCC4)o3)c1S2

From ChEMBL document CHEMBL4680114, “Optimization of Potent and Selective Ataxia Telangiectasia-Mutated Inhibitors Suitable for a Proof-of-Concept Study in Huntington's Disease Models” (J Med Chem, 2019)
